# Test results from ChEMBL document CHEMBL3243964, “Biomolecules bearing the S- or SeAsMe2 function: amino acid and steroid derivatives” (J Med Chem, 1979).
# The source made the active and inactive calls. No cut-off for these calls is given here.
# Assays:
# L1210 [1] = experiment: Carcinostatic activity against mouse L1210 cells allografted in mouse assessed as increase in survival at 100 mg/kg relative to control; type: functional
# Mus musculus = organism: Mus musculus; experiment: Toxicity in mouse allografted with mouse L1210 cells; type: organism-based
# L1210 [2] = experiment: Carcinostatic activity against mouse L1210 cells allografted in mouse assessed as increase in life span at 100 mg/kg relative to control; type: functional
# In short: (§1)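 Mice bearing L1210 lymphoid leukemia, tested externally. Read-out is percent increased life span (ILS) of treated versus control animals at the dose shown in mg/kg.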
# L1210 [3] = experiment: Carcinostatic activity against mouse L1210 cells allografted in mouse assessed as increase in survival at 50 mg/kg relative to control; type: functional
# Staphylococcus aureus [4] = experiment: Bacteriostatic activity against Staphylococcus aureus 209 cultured in nutrient broth; type: functional, organism-based
# In short: (§2)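 Bacteria grown in nutrient broth with the compound. Read-out is inhibition of growth, with total inhibition scored. Gram-negative (K. pneumoniae) and Gram-positive strains were tested.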
# Staphylococcus aureus [5] = experiment: Bacteriostatic activity against Staphylococcus aureus 209; type: functional
# Klebsiella pneumoniae = experiment: Bacteriostatic activity against Klebsiella pneumoniae; type: functional, organism-based; in short: as §2
# L1210 [6] = experiment: Carcinostatic activity against mouse L1210 cells allografted in mouse assessed as increase in life span at 500 mg/kg relative to control; type: functional; in short: as §1
SMILES,T/C (L1210 [1]),Activity (Mus musculus),Activity (L1210 [2]),T/C (L1210 [3]),growth inhibition (GI) (Staphylococcus aureus [4]),inhibition zone (IZ) (Staphylococcus aureus [5]),Activity (Klebsiella pneumoniae),Activity (L1210 [6])
C[As](C)SCC[C@H](NC(=O)[C@@H](N)CCS[As](C)C)C(=O)O,144%,> 200 mg/kg,,,,,,
C[As](C)SCC[C@@H](CCCCC(=O)O)S[As](C)C,,100 mg/kg,33%,128%,,,,
C[As](C)SCC(N)C(=O)O (racemic),,200 mg/kg,,110%,Active,15 mm,,
C[As](C)SC[C@H](NC(=O)CC[C@H](N)C(=O)O)C(=O)NCC(=O)O [DARINAPARSIN],164%,400 mg/kg,,,Active,20 mm,Active,33%
